Experimental data taken from ChEMBL document CHEMBL1132497, “Synthesis and SAR of adatanserin: novel adamantyl aryl- and heteroarylpiperazines with dual serotonin 5-HT(1A) and 5-HT(2) activity as potential anxiolytic and antidepressant agents” (J Med Chem, 1999).

Assays:
[1] = target: T1, 5-hydroxytryptamine receptor 1A (Rattus norvegicus) (UniProt P19327); assay: Inhibitory activity against 5-hydroxytryptamine 1A receptor of rat hippocampal tissue at 1 uM; assay type: tissue-based; settings: Hippocampus
T1 sequence (whole entry): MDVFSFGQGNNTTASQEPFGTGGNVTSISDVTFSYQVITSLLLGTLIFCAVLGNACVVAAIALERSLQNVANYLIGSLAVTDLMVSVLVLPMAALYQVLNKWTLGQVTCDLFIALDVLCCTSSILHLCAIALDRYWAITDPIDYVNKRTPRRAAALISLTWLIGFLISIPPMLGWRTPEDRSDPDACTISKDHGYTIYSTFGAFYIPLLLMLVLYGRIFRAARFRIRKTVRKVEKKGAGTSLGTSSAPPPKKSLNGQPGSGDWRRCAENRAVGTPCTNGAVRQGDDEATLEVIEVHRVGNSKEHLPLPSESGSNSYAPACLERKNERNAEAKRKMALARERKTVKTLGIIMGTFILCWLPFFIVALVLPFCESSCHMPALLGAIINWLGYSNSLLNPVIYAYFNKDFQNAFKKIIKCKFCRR

[2] = target: D(2) dopamine receptor (Rattus norvegicus) (UniProt P61169); assay: Inhibitory activity against Dopamine receptor D2 of rat limbic tissue at 1 uM; assay type: tissue-based; settings: Limbic system
Sequence of D(2) dopamine receptor (Rattus norvegicus) (P61169 whole entry): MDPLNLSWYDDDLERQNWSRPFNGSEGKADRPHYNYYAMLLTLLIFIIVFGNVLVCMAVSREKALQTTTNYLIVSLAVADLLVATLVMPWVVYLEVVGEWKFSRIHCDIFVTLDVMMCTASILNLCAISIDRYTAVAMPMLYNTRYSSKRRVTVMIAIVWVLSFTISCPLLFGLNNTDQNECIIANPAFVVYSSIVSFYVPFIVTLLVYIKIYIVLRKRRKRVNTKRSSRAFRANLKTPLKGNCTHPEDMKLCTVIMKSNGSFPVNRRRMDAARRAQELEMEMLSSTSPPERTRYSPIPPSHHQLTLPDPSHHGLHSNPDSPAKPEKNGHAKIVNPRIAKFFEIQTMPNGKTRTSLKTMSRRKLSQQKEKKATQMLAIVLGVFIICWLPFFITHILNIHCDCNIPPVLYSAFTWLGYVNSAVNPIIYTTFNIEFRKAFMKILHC

[3] = target: T2, 5-hydroxytryptamine receptor 1A (Rattus norvegicus, UniProt P19327); assay: Antagonist activity against rat hippocampal tissue 5-hydroxytryptamine 1A receptor; assay type: functional, tissue-based, Hippocampus
T2 sequence (P19327 whole entry): T1 sequence (whole entry)

[4] = target: Serotonin 2 (5-HT2) receptor (Rattus norvegicus, UniProt P30994+P08909+P14842); assay: Inhibitory activity against rat cortical 5-hydroxytryptamine 2 receptor; assay type: protein assay
Procedure, shortened: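 Cortical membranes from male Sprague–Dawley rats, incubated 15 min at 37 °C in 50 mM Tris pH 7.6 with 1.0 nM [3H]ketanserin and a range of drug concentrations. Nonspecific binding defined with 100 μM methysergide. Run by filtration and counting.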

inhibition [1] [%]	inhibition [2] [%]	Ki [3] [nM]	Ki [4] [nM]	SMILES
63	–	–	–	O=C(OCCCN1CCN(Cc2ccccc2)CC1)C12C[C@H]3C[C@@H](C1)C[C@@H](C2)C3
–	40	38	–	C[C@@]12C[C@@H]3C[C@@H](CC(CC(=O)NCCN4CCN(c5cccc(Cl)c5)CC4)(C3)C1)C2
36	–	–	–	CC(C)N(CCN1CCN(c2ncccn2)CC1)C(=O)C12C[C@H]3C[C@@H](C1)C[C@@H](C2)C3
–	8	46	–	O=C(NCCN1CCN(Cc2ccccc2)CC1)C12C[C@H]3C[C@@H](C1)C[C@@H](C2)C3
–	38	45	277	Cl.Cl.O=C(NCCCN1CCN(c2cccc(Cl)c2)CC1)NC12C[C@H]3C[C@@H](C1)C[C@@H](C2)C3
–	–	30	–	C[C@@]12C[C@@H]3C[C@@H](CC(CC(=O)NCCN4CCN(c5ncccn5)CC4)(C3)C1)C2
–	14	37	–	C[C@H](CN1CCN(Cc2ccccc2)CC1)NC(=O)C12C[C@H]3C[C@@H](C1)C[C@@H](C2)C3
–	72	77	71	O=C(NCCN1CCN(c2ncccn2)CC1)NC12C[C@H]3C[C@@H](C1)C[C@@H](C2)C3
–	6	89	21	Cl.Cl.O=C(NCCCN1CCN(c2ncccn2)CC1)C12C[C@H]3C[C@@H](C1)C[C@@H](C2)C3
–	100	4.8	–	COc1ccccc1N1CCN(CCOC(=O)C23CC4C[C@@H](C[C@H]2C4)C3)CC1
–	100	26	–	COc1ccccc1N1CCN(CCCOC(=O)C23CC4C[C@@H](C[C@H]2C4)C3)CC1
–	95	17	–	COc1ccccc1N1CCN(CCCOC(=O)CC23C[C@H]4C[C@@H](C2)C[C@](C)(C4)C3)CC1
0	–	–	–	CC(C)(CN1CCN(Cc2ccccc2)CC1)NC(=O)C12C[C@H]3C[C@@H](C1)C[C@@H](C2)C3
–	–	127	–	CC(C)(CN1CCN(c2ncccn2)CC1)NC(=O)C12C[C@H]3C[C@@H](C1)C[C@@H](C2)C3
–	32	19	–	O=C(NCCCN1CCN(c2cccc(Cl)c2)CC1)C12C[C@H]3C[C@@H](C1)C[C@@H](C2)C3
–	31	10	4.3	Cl.Cl.O=C(NCCCN1CCN(c2cccc(Cl)c2)CC1)C12CC3CC(CC1C3)C2
–	94	0.7	2.3	Cl.Cl.O=C(NCCN1CCN(c2cccc(Cl)c2)CC1)C12CC3CC(CC1C3)C2
–	27	–	286	Cl.Cl.O=C(NCCCN1CCN(c2ncccn2)CC1)C12CC3CC(CC1C3)C2
–	14	131	47	Cl.Cl.Cl.O=C(CCN1CCN(c2ncccn2)CC1)NC12C[C@H]3C[C@@H](C1)C[C@@H](C2)C3
–	36	76	–	O=C(NC12C[C@H]3C[C@@H](C1)C[C@@H](C2)C3)OCCN1CCN(c2cccc(Cl)c2)CC1
–	67	2.4	262	Cl.Cl.O=C(NCCN1CCN(c2ncccn2)CC1)C12CC3CC(CC1C3)C2
–	–	96	–	O=C(NCCN1CCN(c2ccc(Cl)cc2)CC1)C12C[C@H]3C[C@@H](C1)C[C@@H](C2)C3
–	56	61	89	O=C(NCCN1CCN(c2cccc(Cl)c2)CC1)NC12C[C@H]3C[C@@H](C1)C[C@@H](C2)C3
–	95	40	–	COc1ccccc1N1CCN(CCOC(=O)NC23C[C@H]4C[C@@H](C2)C[C@@H](C3)C4)CC1
–	47	–	–	O=C(OCCN1CCN(c2ncccn2)CC1)C12CC3CC(CC1C3)C2
–	–	60	–	CN(CCN1CCN(c2ncccn2)CC1)C(=O)C12C[C@H]3C[C@@H](C1)C[C@@H](C2)C3
